Assay results published in ChEMBL document CHEMBL5236549, “Discovery of 2-Sulfinyl-Diazabicyclooctane Derivatives, Potential Oral β-Lactamase Inhibitors for Infections Caused by Serine β-Lactamase-Producing Enterobacterales” (J Med Chem, 2021).

Experiments:
[1] = system: Klebsiella pneumoniae; assay: Antibacterial activity against Klebsiella pneumoniae ATCC BAA1705 assessed as reduction in bacterial growth by measuring minimum potentiating concentration incubated for 16 to 20 hrs by CLSI based two-fold serial dilution method; conditions: time 16-20 hrs
[2] = system: Escherichia coli; assay: Antibacterial activity against Escherichia coli ATCC SR09613 assessed as reduction in bacterial growth by measuring minimum […] concentration incubated for 16 to 24 hrs by CLSI based two-fold serial dilution method; assay type: functional; conditions: time 16-24 hrs
How it was run: (§1)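 MPC₁ by broth microdilution: twofold serial dilutions of inhibitor in cation-adjusted Mueller Hinton broth containing ceftibuten at 1 μg/mL. Inoculum about 5 × 10⁴ cfu/well final, set from OD625. Incubation at 35 °C for 16−20 h. […] N = 1.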

[3] = system: Klebsiella pneumoniae; assay: Antibacterial activity against Klebsiella pneumoniae ATCC SR201218 assessed as inhibition of bacterial growth incubated for 16 to 20 hrs by CLSI based two-fold serial dilution method
[4] = Inhibition of bacterial beta-lactamase CTX-M-15 using nitrocefin as substrate incubated for 20 mins; design: species or system Bacteria
[5] = system: Escherichia coli; assay: Antibacterial activity against Escherichia coli ATCC SR34100 assessed as inhibition of bacterial growth incubated for 16 to 20 hrs by CLSI based two-fold serial dilution method
[6] = system: Escherichia coli; assay: Antibacterial activity against Escherichia coli ATCC SR09613 assessed as inhibition of bacterial growth incubated for 16 to 20 hrs by CLSI based two-fold serial dilution method
[7] = Inhibition of bacterial beta-lactamase CMY-2 using nitrocefin as substrate incubated for 20 mins; design: species or system Bacteria
How it was run: (§2)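 Nitrocefin hydrolysis read by absorbance. Enzyme titrated to give about 0.2 absorbance change over the no-enzyme control. Enzyme added to nitrocefin (final 50 μg/mL) plus inhibitor, no preincubation, read after 20 min at 35 °C. IC50 is 50% reduction of hydrolysis. N = 1.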

[8] = system: Klebsiella pneumoniae; assay: Antibacterial activity against Klebsiella pneumoniae ATCC SR201218 assessed as reduction in bacterial growth by measuring minimum […] concentration incubated for 16 to 24 hrs by CLSI based two-fold serial dilution method; assay type: functional; conditions: time 16-24 hrs
How it was run: as §1

[9] = system: Klebsiella pneumoniae; assay: Antibacterial activity against Klebsiella pneumoniae ATCC BAA1705 assessed as inhibition of bacterial growth incubated for 16 to 20 hrs by CLSI based two-fold serial dilution method
[10] = Inhibition of bacterial beta-lactamase KPC-2 using nitrocefin as substrate incubated for 20 mins; design: species or system Bacteria
How it was run: as §2

[11] = system: Escherichia coli; assay: Antibacterial activity against Escherichia coli ATCC SR34100 assessed as reduction in bacterial growth by measuring minimum […] concentration incubated for 16 to 24 hrs by CLSI based two-fold serial dilution method; assay type: functional; conditions: time 16-24 hrs
How it was run: as §1

[12] = Inhibition of bacterial beta-lactamase OXA-48 using nitrocefin as substrate incubated for 20 mins; design: species or system Bacteria
How it was run: as §2

[13] = Cmax in rat at 5 mg/kg,po by LC/MS/MS analysis; assay type: ADME, organism-based; design: dose 5 mg/kg, route po; conditions: in vivo
How it was run: (§3)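 Plasma of the parent acid measured by LC/MS/MS (methanol precipitation, positive ESI, external standard); oral values follow prodrug dosing (rat fed, dog and monkey fasted). AUC from 0 h to last time point by linear trapezoid; F from oral AUC versus iv AUC of the parent. N = 2 (rat, dog), N = 3 (monkey, mouse).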

[14] = Cmax in monkey at 10 mg/kg,po by LC/MS/MS analysis; assay type: ADME, organism-based, Macaca mulatta; design: dose 10 mg/kg, route po; conditions: rhesus monkey, in vivo
How it was run: as §3

[15] = Oral bioavailability in monkey at 10 mg/kg by LC/MS/MS analysis; assay type: ADME, organism-based, Macaca mulatta; conditions: rhesus monkey, in vivo
How it was run: as §3

[16] = AUC in dog at 10 mg/kg,po by LC/MS/MS analysis; assay type: ADME, organism-based, Canis lupus familiaris; design: dose 10 mg/kg, route po; conditions: in vivo
How it was run: as §3

[17] = Tmax in dog at 10 mg/kg,po by LC/MS/MS analysis; assay type: ADME, organism-based, Canis lupus familiaris; conditions: in vivo
[18] = Oral bioavailability in rat at 5 mg/kg by LC/MS/MS analysis; assay type: ADME, organism-based; conditions: in vivo
How it was run: as §3

[19] = Tmax in rat at 5 mg/kg,po by LC/MS/MS analysis; assay type: ADME, organism-based; conditions: in vivo
[20] = Oral bioavailability in dog at 10 mg/kg by LC/MS/MS analysis; assay type: ADME, organism-based, Canis lupus familiaris; conditions: in vivo
How it was run: as §3

[21] = Cmax in dog at 10 mg/kg,po by LC/MS/MS analysis; assay type: ADME, organism-based, Canis lupus familiaris; design: dose 10 mg/kg, route po; conditions: in vivo
How it was run: as §3

[22] = Tmax in monkey at 10 mg/kg,po by LC/MS/MS analysis; assay type: ADME, organism-based, Macaca mulatta; conditions: rhesus monkey, in vivo
[23] = AUC in rat at 5 mg/kg,po by LC/MS/MS analysis; assay type: ADME, organism-based; design: dose 5 mg/kg, route po; conditions: in vivo
How it was run: as §3

[24] = AUC in monkey at 10 mg/kg,po by LC/MS/MS analysis; assay type: ADME, organism-based, Macaca mulatta; design: dose 10 mg/kg, route po; conditions: rhesus monkey, in vivo
How it was run: as §3

[25] = Stability of the compound in phosphate buffer at pH 7.0 assessed as parent compound remaining at 40 degreeC measured after 16 hrs; assay type: physicochemical; conditions: read-out: Stability
How it was run: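 Compound held in pH 7.0 phosphate buffer at 40 °C for 16 h; amount remaining reported as %.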

[26] = Stability in rat serum assessed as compound remaining at 5 micromol/L incubated for 30 mins by LC-MS/MS analysis; assay type: ADME, cell-free; conditions: dose 5 µmol/L, read-out: Stability
How it was run: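 Pooled rat serum incubated with 5 μmol/L compound for 30 min at 37 °C, in duplicate; aliquot mixed with methanol, centrifuged, supernatant analysed by LC/MS/MS for % remaining.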

[27] = Total clearance in rat by LC-MS/MS analysis; assay type: ADME; conditions: in vivo

| Structure (SMILES) | MPC [1] [µg/mL] | MPC [2] [µg/mL] | MIC [3] [µg/mL] | IC50 [4] [nM] | MIC [5] [µg/mL] | MIC [6] [µg/mL] | IC50 [7] [nM] | MPC [8] [µg/mL] | MIC [9] [µg/mL] | IC50 [10] [nM] | MPC [11] [µg/mL] | further results |
| --- | --- | --- | --- | --- | --- | --- | --- | --- | --- | --- | --- | --- |
| O=C([O-])[C@@H](F)ON1C(=O)N2C[C@H]1CC[C@H]2[S@+]([O-])CF.[Na+] | 0.5 | 0.25 | > 32 | 6 | 32 | 32 | 113 | 2 | 32 | 90 | 0.25 | – |
| N#CC[S@@+]([O-])[C@@H]1CC[C@@H]2CN1C(=O)N2O[C@H](F)C(=O)[O-].[Na+] | <0.031 | 0.125 | > 32 | 7 | > 32 | 32 | 96 | 2 | > 32 | 39 | 0.25 | – |
| NCC[S@@+]([O-])[C@@H]1CC[C@@H]2CN1C(=O)N2O[C@H](F)C(=O)O.O=C(O)C(F)(F)F | <0.031 | 0.5 | > 32 | 159 | > 32 | > 32 | 431 | 4 | > 32 | 69 | 0.125 | – |
| C[S@+]([O-])[C@@H]1CC[C@@H]2CN1C(=O)N2O[C@H](F)C(=O)[O-].[Na+] | 0.125 | 0.5 | > 32 | 445 | 16 | 32 | 655 | 2 | 32 | 443 | 0.125 | IC50 [12]: 32600 nM |
| CC(C)OC(=O)[C@@H](F)ON1C(=O)N2C[C@H]1CC[C@H]2[S@@+](C)[O-] | – | – | – | – | – | – | – | – | – | – | – | Cmax [13]: 1700 ng/mL; Cmax [14]: 4380 ng/mL; bioavailability [15]: 25.5%; AUC [16]: 18400 ng·h/mL; Tmax [17]: 48 min; bioavailability [18]: 67.6%; Tmax [19]: 30 min; bioavailability [20]: 48.1%; Cmax [21]: 7390 ng/mL; Tmax [22]: 60 min; AUC [23]: 2090 ng·h/mL; AUC [24]: 7060 ng·h/mL; remaining at 16 h [25]: 56% |
| Nc1ncc(C[S@@+]([O-])[C@@H]2CC[C@@H]3CN2C(=O)N3O[C@H](F)C(=O)[O-])s1.[Na+] | 0.25 | 0.5 | > 32 | 10 | > 32 | > 32 | 41 | 4 | > 32 | 88 | 1 | IC50 [12]: 981 nM |
| O=C([O-])[C@@H](F)ON1C(=O)N2C[C@H]1CC[C@H]2[S@+]([O-])CCCO.[Na+] | 0.5 | 0.063 | > 32 | 10 | > 32 | > 32 | 39 | 2 | > 32 | 38 | 1 | – |
| CC(=O)NCC[S@@+]([O-])[C@@H]1CC[C@@H]2CN1C(=O)N2O[C@H](F)C(=O)[O-].[Na+] | 0.25 | 0.063 | – | 101 | > 32 | > 32 | 101 | 8 | > 32 | 7 | 0.5 | – |
| O=C([O-])[C@@H](F)ON1C(=O)N2C[C@H]1CC[C@H]2[S@+]([O-])Cc1c[nH]cn1.[Na+] | 1 | 0.125 | > 32 | 8 | 32 | > 32 | 59 | 4 | 32 | 78 | 1 | – |
| NC(=O)/C(C[S@@+]([O-])[C@@H]1CC[C@@H]2CN1C(=O)N2O[C@H](F)C(=O)[O-])=N\O.[Na+] (stereo in doubt) | 2 | 0.25 | > 32 | 70 | > 32 | > 32 | 143 | 32 | > 32 | 132 | 2 | – |
| Cc1nnc(C[S@@+]([O-])[C@@H]2CC[C@@H]3CN2C(=O)N3O[C@H](F)C(=O)[O-])o1.[Na+] | 1 | 0.125 | > 32 | 24 | > 32 | > 32 | 36 | 4 | > 32 | 16 | 1 | – |
| NS(=O)(=O)[C@@H]1CC[C@@H]2CN1C(=O)N2OC(F)(F)C(=O)O.[Na+] | – | – | – | 104 | – | – | 1340 | – | – | 52 | – | remaining at 0.5 h, 5 µM [26]: 39%; clearance [27]: 84.5 mL/min/kg; remaining at 16 h [25]: 55% |
| NS(=O)(=O)[C@@H]1CC[C@@H]2CN1C(=O)N2O[C@H](F)C(=O)[O-].[Na+] | – | – | – | 249 | – | – | 1110 | – | – | 977 | – | remaining at 0.5 h, 5 µM [26]: 78%; clearance [27]: 19.8 mL/min/kg; remaining at 16 h [25]: 91% |
| NC(=O)C[S@@+]([O-])[C@@H]1CC[C@@H]2CN1C(=O)N2O[C@H](F)C(=O)[O-].[Na+] | 0.063 | 0.125 | > 32 | 50 | 32 | 32 | 57 | 4 | 32 | 35 | 0.25 | – |
| O=C([O-])[C@@H](F)ON1C(=O)N2C[C@H]1CC[C@H]2[S@+]([O-])C[C@@H](O)CO.[Na+] | 0.25 | 0.125 | > 32 | 10 | > 32 | > 32 | 52 | 8 | > 32 | 56 | 1 | – |
| C[S@@+]([O-])[C@@H]1CC[C@@H]2CN1C(=O)N2OC(F)(F)C(=O)[O-].[Na+] | – | – | – | 5 | – | – | 26 | – | – | 8 | – | clearance [27]: 289 mL/min/kg; remaining at 16 h [25]: 17% |
| NC(=O)OCC[S@@+]([O-])[C@@H]1CC[C@@H]2CN1C(=O)N2O[C@H](F)C(=O)[O-].[Na+] | 1 | 0.125 | > 32 | 14 | > 32 | > 32 | 64 | 4 | > 32 | 27 | 1 | – |
| O=C([O-])[C@@H](F)ON1C(=O)N2C[C@H]1CC[C@H]2[S@+]([O-])CCO.[Na+] | 1 | 0.125 | > 32 | 16 | > 32 | > 32 | 57 | 2 | – | 36 | 0.5 | – |
